Source: ChEMBL document CHEMBL5724801, “EUbOPEN Chemogenomics Library - Multiplex” (2024)
Several values for one entry are separate records, joined by “and”; a condition that tells them apart may be missing. Identical values can stand only once.

system: HEK-293T; assay: Multiplex assay against HEK293T; type: toxicity, cell-based; conditions: human, 12 h, 1 µM, compound concentration 1 uM
Outline: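 Per cents of healthy-nucleus cells form the tubulin, mitochondrial-mass and membrane-permeability phenotype values. Live cells were stained at seeding with Hoechst33342, BioTracker Green Microtubule Cytoskeleton Dye, MitoTracker Red and Annexin V Alexa Fluor 680. After compound addition they were imaged on a CQ1 microscope at 37°C and 5% CO2, and CellPathfinder machine-learning gating split them into Hoechst high-intensity objects or normal cells, normal cells into healthy, pyknosed or fragmented nuclei, and pyknosed cells into mitotic or apoptotic.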

SMILES | Population Apoptotic (%) | Population Fragmented Nuclei (%) | Population Healthy Nuclei (%) | Population Hoechst High Intensity Objects (%) | Population Membrane Permeable-Phenotype (%) | Population Mitochondria Different-Phenotype (%) | Population Mitotic Cells (%) | Population Normal (%) | Population Pyknosed Nuclei (%) | Population Tubulin-Different-Phenotype (%)
CN(C)C(=O)Cn1cc(-c2ccc(-c3nnc4ccccn34)cc2)cn1 | 31% and 43% | 7% | 80% and 79% | 9% and 10% | 0 | 40% and 59% | 68% and 56% | 90% and 89% | 11% and 12% | 32% and 27%
CN(C)C/C=C/C(=O)Nc1ccc(C(=O)N2CCCC(Nc3ncc(Cl)c(-c4c[nH]c5ccccc45)n3)C2)cc1 (configuration not stated) | 46% and 63% | 8% and 6% | 55% and 64% | 30% and 23% | 0 | 87% and 89% | 53% and 36% | 69% and 76% | 35% and 29% | 69% and 70%

same assay, conditions: human, 12 h, 1 µM, compound concentration 1 uM

SMILES | Total Cell Count
CN(C)C(=O)Cn1cc(-c2ccc(-c3nnc4ccccn34)cc2)cn1 | 432 and 337
CN(C)C/C=C/C(=O)Nc1ccc(C(=O)N2CCCC(Nc3ncc(Cl)c(-c4c[nH]c5ccccc45)n3)C2)cc1 (configuration not stated) | 227 and 231

same assay, conditions: human, 12 h, 10 µM, compound concentration 10 uM

SMILES | Population Apoptotic (%) | Population Fragmented Nuclei (%) | Population Healthy Nuclei (%) | Population Hoechst High Intensity Objects (%) | Population Membrane Permeable-Phenotype (%) | Population Mitochondria Different-Phenotype (%) | Population Mitotic Cells (%) | Population Normal (%) | Population Pyknosed Nuclei (%) | Population Tubulin-Different-Phenotype (%)
CN(C)C(=O)Cn1cc(-c2ccc(-c3nnc4ccccn34)cc2)cn1 | 32% and 51% | 9% and 7% | 76% and 80% | 7% and 8% | 0 | 61% and 55% | 67% and 48% | 92% and 91% | 14% and 12% | 42% and 18%
CN(C)C/C=C/C(=O)Nc1ccc(C(=O)N2CCCC(Nc3ncc(Cl)c(-c4c[nH]c5ccccc45)n3)C2)cc1 (configuration not stated) | 62% and 77% | 12% and 7% | 57% and 64% | 35% and 29% | 0 | 95% | 37% and 22% | 64% and 70% | 30% and 28% | 79% and 81%

same assay, conditions: human, 12 h, 10 µM, compound concentration 10 uM

SMILES | Total Cell Count
CN(C)C(=O)Cn1cc(-c2ccc(-c3nnc4ccccn34)cc2)cn1 | 427 and 356
CN(C)C/C=C/C(=O)Nc1ccc(C(=O)N2CCCC(Nc3ncc(Cl)c(-c4c[nH]c5ccccc45)n3)C2)cc1 (configuration not stated) | 269 and 181

same assay, conditions: human, 24 h, 1 µM, compound concentration 1 uM

SMILES | Population Apoptotic (%) | Population Fragmented Nuclei (%) | Population Healthy Nuclei (%) | Population Hoechst High Intensity Objects (%) | Population Membrane Permeable-Phenotype (%) | Population Mitochondria Different-Phenotype (%) | Population Mitotic Cells (%) | Population Normal (%) | Population Pyknosed Nuclei (%) | Population Tubulin-Different-Phenotype (%)
CN(C)C(=O)Cn1cc(-c2ccc(-c3nnc4ccccn34)cc2)cn1 | 27% and 46% | 10% and 9% | 77% and 82% | 6% and 7% | 0 | 28% and 44% | 72% and 53% | 93% and 92% | 12% and 7% | 22% and 18%
CN(C)C/C=C/C(=O)Nc1ccc(C(=O)N2CCCC(Nc3ncc(Cl)c(-c4c[nH]c5ccccc45)n3)C2)cc1 (configuration not stated) | 72% and 74% | 15% and 9% | 62% and 67% | 27% and 26% | 0 | 85% and 89% | 27% and 25% | 72% and 73% | 22% and 23% | 74% and 70%

same assay, conditions: human, 24 h, 1 µM, compound concentration 1 uM

SMILES | Total Cell Count
CN(C)C(=O)Cn1cc(-c2ccc(-c3nnc4ccccn34)cc2)cn1 | 595 and 447
CN(C)C/C=C/C(=O)Nc1ccc(C(=O)N2CCCC(Nc3ncc(Cl)c(-c4c[nH]c5ccccc45)n3)C2)cc1 (configuration not stated) | 222 and 207

same assay, conditions: human, 24 h, 10 µM, compound concentration 10 uM

SMILES | Population Apoptotic (%) | Population Fragmented Nuclei (%) | Population Healthy Nuclei (%) | Population Hoechst High Intensity Objects (%) | Population Membrane Permeable-Phenotype (%) | Population Mitochondria Different-Phenotype (%) | Population Mitotic Cells (%) | Population Normal (%) | Population Pyknosed Nuclei (%) | Population Tubulin-Different-Phenotype (%)
CN(C)C(=O)Cn1cc(-c2ccc(-c3nnc4ccccn34)cc2)cn1 | 35% and 61% | 7% and 13% | 78% and 79% | 4% and 7% | 0 | 44% and 39% | 64% and 38% | 95% and 92% | 13% and 7% | 27% and 11%
CN(C)C/C=C/C(=O)Nc1ccc(C(=O)N2CCCC(Nc3ncc(Cl)c(-c4c[nH]c5ccccc45)n3)C2)cc1 (configuration not stated) | 74% and 88% | 19% and 10% | 55% and 68% | 49% and 34% | 0 | 96% and 98% | 25% and 11% | 50% and 65% | 24% and 20% | 52% and 77%

same assay, conditions: human, 24 h, 10 µM, compound concentration 10 uM

SMILES | Total Cell Count
CN(C)C(=O)Cn1cc(-c2ccc(-c3nnc4ccccn34)cc2)cn1 | 506 and 425
CN(C)C/C=C/C(=O)Nc1ccc(C(=O)N2CCCC(Nc3ncc(Cl)c(-c4c[nH]c5ccccc45)n3)C2)cc1 (configuration not stated) | 314 and 197

same assay, conditions: human, 48 h, 1 µM, compound concentration 1 uM

SMILES | Population Apoptotic (%) | Population Fragmented Nuclei (%) | Population Healthy Nuclei (%) | Population Hoechst High Intensity Objects (%) | Population Membrane Permeable-Phenotype (%) | Population Mitochondria Different-Phenotype (%) | Population Mitotic Cells (%) | Population Normal (%) | Population Pyknosed Nuclei (%) | Population Tubulin-Different-Phenotype (%)
CN(C)C(=O)Cn1cc(-c2ccc(-c3nnc4ccccn34)cc2)cn1 | 18% and 32% | 11% | 81% and 80% | 3% and 4% | 0 | 20% and 22% | 81% and 67% | 96% and 95% | 6% and 7% | 13% and 12%
CN(C)C/C=C/C(=O)Nc1ccc(C(=O)N2CCCC(Nc3ncc(Cl)c(-c4c[nH]c5ccccc45)n3)C2)cc1 (configuration not stated) | 67% and 81% | 16% and 6% | 59% and 65% | 30% and 26% | 0 | 79% and 95% | 32% and 18% | 69% and 73% | 23% and 27% | 71% and 74%

same assay, conditions: human, 48 h, 1 µM, compound concentration 1 uM

SMILES | Total Cell Count
CN(C)C(=O)Cn1cc(-c2ccc(-c3nnc4ccccn34)cc2)cn1 | 946 and 572
CN(C)C/C=C/C(=O)Nc1ccc(C(=O)N2CCCC(Nc3ncc(Cl)c(-c4c[nH]c5ccccc45)n3)C2)cc1 (configuration not stated) | 239 and 184

same assay, conditions: human, 48 h, 10 µM, compound concentration 10 uM

SMILES | Population Apoptotic (%) | Population Fragmented Nuclei (%) | Population Healthy Nuclei (%) | Population Hoechst High Intensity Objects (%) | Population Membrane Permeable-Phenotype (%) | Population Mitochondria Different-Phenotype (%) | Population Mitotic Cells (%) | Population Normal (%) | Population Pyknosed Nuclei (%) | Population Tubulin-Different-Phenotype (%)
CN(C)C(=O)Cn1cc(-c2ccc(-c3nnc4ccccn34)cc2)cn1 | 30% and 37% | 18% and 14% | 74% and 79% | 5% and 2% | 0 | 24% and 27% | 69% and 62% | 94% and 97% | 6% and 5% | 14% and 12%
CN(C)C/C=C/C(=O)Nc1ccc(C(=O)N2CCCC(Nc3ncc(Cl)c(-c4c[nH]c5ccccc45)n3)C2)cc1 (configuration not stated) | 55% and 80% | 62% and 47% | 14% and 30% | 67% and 58% | 0 | 100% and 94% | 44% and 20% | 32% and 41% | 23% and 21% | 23% and 57%

same assay, conditions: human, 48 h, 10 µM, compound concentration 10 uM

SMILES | Total Cell Count
CN(C)C(=O)Cn1cc(-c2ccc(-c3nnc4ccccn34)cc2)cn1 | 753 and 616
CN(C)C/C=C/C(=O)Nc1ccc(C(=O)N2CCCC(Nc3ncc(Cl)c(-c4c[nH]c5ccccc45)n3)C2)cc1 (configuration not stated) | 361 and 277
